Measured values published in ChEMBL document CHEMBL4811275, “Iodinated 1,2-diacylhydrazines, benzohydrazide-hydrazones and their analogues as dual antimicrobial and cytotoxic agents” (Bioorg Med Chem, 2021).
In brackets after ≈: the same amount, converted by molar mass.

Columns and labels:
Staphylococcus aureus [1] = assay: Antibacterial activity against Staphylococcus aureus ATCC 29213 assessed as reduction in bacterial growth incubated for 24 hrs by broth microdilution method; assay type: functional
Procedure, shortened: (§1)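 Cation-adjusted Mueller-Hinton broth microdilution per EUCAST, modified; compounds from DMSO stocks, final DMSO ≤1% v/v; scale starting from 0.49 µM. Static incubation at 35 ± 2 °C, dark, humidified, read at 24 and 48 h. MIC = lowest concentration with no visible growth by eye; duplicates, parallel readings within one dilution step; growth and medium/DMSO controls included.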

Staphylococcus aureus [2] = assay: Antibacterial activity against Staphylococcus aureus ATCC 29213 assessed as reduction in bacterial growth incubated for 48 hrs by broth microdilution method; assay type: functional; procedure, shortened: as §1
Staphylococcus aureus [3] = assay: Antibacterial activity against methicillin-resistant Staphylococcus aureus ATCC 43300 assessed as reduction in bacterial growth incubated for 24 hrs by broth microdilution method; assay type: functional
Procedure, shortened: (§2)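 EUCAST-based broth microdilution in cation-adjusted Mueller-Hinton broth. DMSO stocks, final DMSO ≤1% v/v, concentration scale starting from 0.49 µM. Static incubation at 35 ± 2 °C, dark and humidified. Run in duplicate, accepted only if parallel MICs differ by at most one dilution step. MIC is the lowest concentration with no visible growth by naked eye.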

Staphylococcus aureus [4] = assay: Antibacterial activity against methicillin-resistant Staphylococcus aureus ATCC 43300 assessed as reduction in bacterial growth incubated for 48 hrs by broth microdilution method; assay type: functional; procedure, shortened: as §2
[5] = system: Staphylococcus epidermidis; assay: Antibacterial activity against Staphylococcus epidermidis ATCC 12228 assessed as reduction in bacterial growth incubated for 24 hrs by broth microdilution method; assay type: functional; procedure, shortened: as §1
[6] = system: Staphylococcus epidermidis; assay: Antibacterial activity against Staphylococcus epidermidis ATCC 12228 assessed as reduction in bacterial growth incubated for 48 hrs by broth microdilution method; assay type: functional; procedure, shortened: as §1
Enterococcus faecalis [7] = assay: Antibacterial activity against Enterococcus faecalis ATCC 29212 assessed as reduction in bacterial growth incubated for 24 hrs by broth microdilution method; assay type: functional; procedure, shortened: as §1
Enterococcus faecalis [8] = assay: Antibacterial activity against Enterococcus faecalis ATCC 29212 assessed as reduction in bacterial growth incubated for 48 hrs by broth microdilution method; assay type: functional; procedure, shortened: as §1
Escherichia coli [9] = assay: Antibacterial activity against Escherichia coli ATCC 25922 assessed as reduction in bacterial growth incubated for 24 hrs by broth microdilution method; assay type: functional; procedure, shortened: as §1
Escherichia coli [10] = assay: Antibacterial activity against Escherichia coli ATCC 25922 assessed as reduction in bacterial growth incubated for 48 hrs by broth microdilution method; assay type: functional; procedure, shortened: as §1
HepG2 = assay: Cytotoxicity against human HepG2 cells assessed as reduction in cell viability incubated for 24 hrs by cell-titer 96 aqueous one solution cell proliferation assay; assay type: functional, cell-based; conditions: HepG2, 24 h

## COc1ccc(C(=O)N/N=C/c2cc(I)cc(I)c2O)cc1
Staphylococcus aureus [1]
  MIC: > 500 µM
Staphylococcus aureus [2]
  MIC: > 500 µM
Staphylococcus aureus [3]
  MIC: > 500 µM
Staphylococcus aureus [4]
  MIC: > 500 µM
[5]
  MIC: > 500 µM
[6]
  MIC: > 500 µM
Enterococcus faecalis [7]
  MIC: > 500 µM
Enterococcus faecalis [8]
  MIC: > 500 µM
Escherichia coli [9]
  MIC: > 500 µM
Escherichia coli [10]
  MIC: > 500 µM
HepG2
  IC50: 45.1 µM

## O=C(NNC(=O)c1cc(I)cc(I)c1O)c1ccccc1
HepG2
  IC50: 98 µM

## Cc1ccc(C(=O)N/N=C/c2cc(I)cc(I)c2O)cc1
Staphylococcus aureus [1]
  MIC: > 500 µM
Staphylococcus aureus [2]
  MIC: > 500 µM
Staphylococcus aureus [3]
  MIC: > 500 µM
Staphylococcus aureus [4]
  MIC: > 500 µM
[5]
  MIC: > 500 µM
[6]
  MIC: > 500 µM
Enterococcus faecalis [7]
  MIC: > 500 µM
Enterococcus faecalis [8]
  MIC: > 500 µM
Escherichia coli [9]
  MIC: > 500 µM
Escherichia coli [10]
  MIC: > 500 µM
HepG2
  IC50: > 25 µM

## O=C(N/N=C/c1cc(I)cc(I)c1O)c1ccc(I)cc1
Staphylococcus aureus [1]
  MIC: > 125 µM
Staphylococcus aureus [2]
  MIC: > 125 µM
Staphylococcus aureus [3]
  MIC: > 125 µM
Staphylococcus aureus [4]
  MIC: > 125 µM
[5]
  MIC: > 125 µM
[6]
  MIC: > 125 µM
Enterococcus faecalis [7]
  MIC: > 125 µM
Enterococcus faecalis [8]
  MIC: > 125 µM
Escherichia coli [9]
  MIC: > 125 µM
Escherichia coli [10]
  MIC: > 125 µM
HepG2
  IC50: 31.8 µM

## O=C(N/N=C/c1cc(I)c(O)c(I)c1)c1ccccc1
Staphylococcus aureus [1]
  MIC: 250 µM (≈ 123 µg/mL)
Staphylococcus aureus [2]
  MIC: 250 µM (≈ 123 µg/mL)
Staphylococcus aureus [3]
  MIC: 500 µM (≈ 246 µg/mL)
Staphylococcus aureus [4]
  MIC: > 500 µM
[5]
  MIC: > 500 µM
[6]
  MIC: > 500 µM
Enterococcus faecalis [7]
  MIC: > 500 µM
Enterococcus faecalis [8]
  MIC: > 500 µM
Escherichia coli [9]
  MIC: > 500 µM
Escherichia coli [10]
  MIC: > 500 µM
HepG2
  IC50: 191 µM

## O=C(NNC(=O)c1cc(I)cc(I)c1O)c1ccc(C(F)(F)F)cc1
HepG2
  IC50: 167 µM

## O=C(N/N=C/c1cc(I)c(O)c(I)c1)c1ccc([N+](=O)[O-])cc1
Staphylococcus aureus [1]
  MIC: 250 µM (≈ 134 µg/mL)
Staphylococcus aureus [2]
  MIC: 250 µM (≈ 134 µg/mL)
Staphylococcus aureus [3]
  MIC: 500 µM (≈ 269 µg/mL)
Staphylococcus aureus [4]
  MIC: > 500 µM
[5]
  MIC: > 500 µM
[6]
  MIC: > 500 µM
Enterococcus faecalis [7]
  MIC: > 500 µM
Enterococcus faecalis [8]
  MIC: > 500 µM
Escherichia coli [9]
  MIC: > 500 µM
Escherichia coli [10]
  MIC: > 500 µM
HepG2
  IC50: 92.1 µM

## O=C(NNC(=O)c1cc(I)cc(I)c1O)c1ccc([N+](=O)[O-])cc1
HepG2
  IC50: 159 µM

## O=C(N/N=C/c1cc(I)c(O)c(I)c1)c1ccc(C(F)(F)F)cc1
Staphylococcus aureus [1]
  MIC: 125 µM (≈ 70 µg/mL)
Staphylococcus aureus [2]
  MIC: 500 µM (≈ 280 µg/mL)
Staphylococcus aureus [3]
  MIC: 500 µM (≈ 280 µg/mL)
Staphylococcus aureus [4]
  MIC: 500 µM (≈ 280 µg/mL)
[5]
  MIC: 500 µM (≈ 280 µg/mL)
[6]
  MIC: 500 µM (≈ 280 µg/mL)
Enterococcus faecalis [7]
  MIC: 500 µM (≈ 280 µg/mL)
Enterococcus faecalis [8]
  MIC: 500 µM (≈ 280 µg/mL)
Escherichia coli [9]
  MIC: > 500 µM
Escherichia coli [10]
  MIC: > 500 µM
HepG2
  IC50: 57.4 µM

## O=C(NNC(=O)c1cc(I)cc(I)c1O)c1ccc(F)cc1
Staphylococcus aureus [1]
  MIC: 500 µM (≈ 263 µg/mL)
Staphylococcus aureus [2]
  MIC: 500 µM (≈ 263 µg/mL)
Staphylococcus aureus [3]
  MIC: 500 µM (≈ 263 µg/mL)
Staphylococcus aureus [4]
  MIC: 500 µM (≈ 263 µg/mL)
[5]
  MIC: 500 µM (≈ 263 µg/mL)
[6]
  MIC: 500 µM (≈ 263 µg/mL)
Enterococcus faecalis [7]
  MIC: 500 µM (≈ 263 µg/mL)
Enterococcus faecalis [8]
  MIC: 500 µM (≈ 263 µg/mL)
Escherichia coli [9]
  MIC: > 500 µM
Escherichia coli [10]
  MIC: > 500 µM
HepG2
  IC50: 87 µM

## Cc1ccc(C(=O)NNC(=O)c2cc(I)cc(I)c2O)cc1
Staphylococcus aureus [1]
  MIC: 125 µM (≈ 65.3 µg/mL)
Staphylococcus aureus [2]
  MIC: > 125 µM
Staphylococcus aureus [3]
  MIC: > 125 µM
Staphylococcus aureus [4]
  MIC: > 125 µM
[5]
  MIC: 125 µM (≈ 65.3 µg/mL)
[6]
  MIC: > 125 µM
Enterococcus faecalis [7]
  MIC: > 125 µM
Enterococcus faecalis [8]
  MIC: > 125 µM
Escherichia coli [9]
  MIC: > 125 µM
Escherichia coli [10]
  MIC: > 125 µM
HepG2
  IC50: 86.4 µM

## O=C(NNCc1cc(I)cc(I)c1O)c1ccc(Cl)cc1
Staphylococcus aureus [1]
  MIC: 31.2 µM (≈ 16.5 µg/mL)
Staphylococcus aureus [2]
  MIC: 62.5 µM (≈ 33 µg/mL)
Staphylococcus aureus [3]
  MIC: 31.2 µM (≈ 16.5 µg/mL)
Staphylococcus aureus [4]
  MIC: 62.5 µM (≈ 33 µg/mL)
[5]
  MIC: 15.6 µM (≈ 8.26 µg/mL)
[6]
  MIC: 15.6 µM (≈ 8.26 µg/mL)
Enterococcus faecalis [7]
  MIC: 15.6 µM (≈ 8.26 µg/mL)
Enterococcus faecalis [8]
  MIC: 15.6 µM (≈ 8.26 µg/mL)
Escherichia coli [9]
  MIC: > 500 µM
Escherichia coli [10]
  MIC: > 500 µM
HepG2
  IC50: 52.2 µM

## CCN1CCN(C(=O)N[C@@H](C(=O)N[C@@H]2C(=O)N3[C@@H]2SC(C)(C)[C@@H]3C(=O)O)c2ccccc2)C(=O)C1=O [PIPERACILLIN SODIUM]
Staphylococcus aureus [1]
  MIC: 1.85 µM
Staphylococcus aureus [3]
  MIC: 14.8 µM
[5]
  MIC: > 59.3 µM
Enterococcus faecalis [7]
  MIC: 7.41 µM
Escherichia coli [9]
  MIC: 3.71 µM

## O=C(N/N=C/c1cc(I)cc(I)c1O)c1ccc(Cl)cc1
Staphylococcus aureus [1]
  MIC: 31.2 µM (≈ 16.5 µg/mL)
Staphylococcus aureus [2]
  MIC: 31.2 µM (≈ 16.5 µg/mL)
Staphylococcus aureus [3]
  MIC: 31.2 µM (≈ 16.5 µg/mL)
Staphylococcus aureus [4]
  MIC: 62.5 µM (≈ 32.9 µg/mL)
[5]
  MIC: 31.2 µM (≈ 16.5 µg/mL)
[6]
  MIC: 62.5 µM (≈ 32.9 µg/mL)
Enterococcus faecalis [7]
  MIC: 62.5 µM (≈ 32.9 µg/mL)
Enterococcus faecalis [8]
  MIC: 62.5 µM (≈ 32.9 µg/mL)
Escherichia coli [9]
  MIC: > 500 µM
Escherichia coli [10]
  MIC: > 500 µM
HepG2
  IC50: 14.8 µM

## O=C(N/N=C/c1cc(I)c(O)c(I)c1)c1ccc(Cl)cc1
Staphylococcus aureus [1]
  MIC: > 500 µM
Staphylococcus aureus [2]
  MIC: > 500 µM
Staphylococcus aureus [3]
  MIC: > 500 µM
Staphylococcus aureus [4]
  MIC: > 500 µM
[5]
  MIC: > 500 µM
[6]
  MIC: > 500 µM
Enterococcus faecalis [7]
  MIC: > 500 µM
Enterococcus faecalis [8]
  MIC: > 500 µM
Escherichia coli [9]
  MIC: > 500 µM
Escherichia coli [10]
  MIC: > 500 µM
HepG2
  IC50: > 100 µM
